Results pooled from the literature.
Protocols differ between the studies behind these lines.
Target: Calcium/calmodulin-dependent protein kinase type 1B (PNCK, Homo sapiens, UniProt Q6P2M8)

For Cc1sc(C(=O)NC2COC2)cc1-n1cc(NC(=O)Nc2c(F)cccc2Cl)cn1, the remaining activity was 74.1% (enzyme activity, inhibitor; 10 µM).
COc1cc(Cl)c(C(=O)N[C@@H](CN[C@H]2CC[C@@H](N)CC2)Cc2ccc(C#N)cc2)cc1-c1ccc(CN[C@H](C)c2ccc(C)cc2)o1 has a remaining activity of 98% (enzyme activity, inhibitor; 1 µM).
N#CCCc1ccc2c(c1)-c1[nH]c3ccc([N+](=O)[O-])cc3c1CC(=O)N2 gave a remaining signal of 107% (cell-free assay; 0.5 µM).
CC(C)(O)[C@H]1CC[C@H](Nc2ccc3ncc(-c4cccc(C(F)(F)F)c4)n3n2)CC1 has a remaining activity of 100% (enzyme activity, inhibitor; 1 µM).
With Nc1ncnc2occ(-c3ccc(NC(=O)Nc4cc(C(F)(F)F)ccc4F)cc3)c12 the remaining signal was 0.5% (cell-free assay; 20 µM).
The remaining activity of O=C(Nc1cnn(-c2csc(C(=O)NC3COC3)c2)c1)Nc1ccccc1Cl is reported as 92.1% (enzyme activity, inhibitor; 5 µM).
CN([C@@H]1CCc2c(CC(=O)O)c3ccccc3n2C1)S(=O)(=O)c1ccc(F)cc1 gave a remaining binding of 87% (cell-free assay, competition with immobilised ligand; 1 µM).
With Cc1ccc(C(=O)Nc2ccc(CN3CCN(C)CC3)c(C(F)(F)F)c2)cc1C#Cc1cnc2cccnn12 the remaining signal was 89% (cell-free assay; 23.5 nM).
CN1CC(Oc2cnc(C#N)cc2-c2ccn3nc(NC(=O)C4CC4)cc3c2)C1 gave an inhibition of -21% (enzyme activity, inhibitor; 1 µM).
With CCc1ccccc1C(=O)Nc1n[nH]c2c(C)c(F)c(C3C(C#N)=C(C)N(C)C(C)=C3C#N)cc12 the remaining binding was 100% (cell-free assay, competition with immobilised ligand; 1 µM).
CN(CCCC(F)(F)F)c1nccc(-c2cnn3ncccc23)n1 gave a remaining binding of 100% (binding; 1 µM).
